From ChEMBL document CHEMBL2331331 (J Med Chem, 2013) come the findings set out here.

The term IC50 denotes the concentration at which inhibition is half-maximal.

Molecules are shown by their SMILES. The source made the active and inactive calls. The calls are words filed in the database; no cut-off is given here.

Assay [1] addresses Serine/threonine-protein kinase PAK 4 (Homo sapiens, UniProt O96013). In words: Inhibition of PAK4 (unknown origin). In short, it runs like this:
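Single selected panel of recombinant human protein kinases, screened in vitro. The value reported is the IC50 against each kinase.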

The next assay relates to KARPAS-299. Kind of assay: Cytotoxicity against human KARPAS299 cells assessed as growth inhibition after 72 hrs by MTT assay. Particulars: KARPAS-299, 72 h.
A further assay has as its system Mus musculus. In words: Inhibition of FLT3-ITD mutant in human MV4-11 cells xenografted in NOD-SCID mouse assessed as inhibition of STAT5 phosphorylation at 10 mg/kg/day, po after 3 days by immunostaining method relative to vehicle-treated control. It counts as functional, organism-based. An outline of the steps: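 Mice (NOD-SCID) bearing sc MV4-11 tumors given 10 mg/kg/d by oral gavage. Tumors removed after 2–4 days and formalin-fixed. Sections immunostained for Ki67 (proliferation) or p-STAT5, or TUNEL-stained (apoptosis). Imaged by light microscopy and compared with vehicle group.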

Sequence of Serine/threonine-protein kinase PAK 4 (O96013 whole entry): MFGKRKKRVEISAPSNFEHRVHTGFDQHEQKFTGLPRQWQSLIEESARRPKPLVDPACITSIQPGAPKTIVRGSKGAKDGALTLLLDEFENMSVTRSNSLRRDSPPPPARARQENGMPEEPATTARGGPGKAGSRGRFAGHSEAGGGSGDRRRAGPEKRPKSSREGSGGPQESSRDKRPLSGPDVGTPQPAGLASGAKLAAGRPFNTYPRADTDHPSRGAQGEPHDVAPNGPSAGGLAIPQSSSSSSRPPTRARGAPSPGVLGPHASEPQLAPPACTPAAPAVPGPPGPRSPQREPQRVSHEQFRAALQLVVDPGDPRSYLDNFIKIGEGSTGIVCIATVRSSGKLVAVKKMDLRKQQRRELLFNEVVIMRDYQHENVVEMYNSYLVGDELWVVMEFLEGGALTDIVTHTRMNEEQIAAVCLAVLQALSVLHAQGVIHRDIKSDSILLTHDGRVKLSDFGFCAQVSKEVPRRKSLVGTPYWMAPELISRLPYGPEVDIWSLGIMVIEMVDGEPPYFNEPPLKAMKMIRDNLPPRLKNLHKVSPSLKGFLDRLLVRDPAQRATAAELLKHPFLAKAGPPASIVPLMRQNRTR

With `O=C(Nc1ccc(Oc2ncnc3[nH]ncc23)cc1)Nc1ccc(Cl)c(C(F)(F)F)c1`, the IC50 (in assay [1]; with KARPAS-299) was above 10 µM in each case. Also, the inhibition result in the assay with Mus musculus was “Active”.
